{"data": "Results collected from several papers", "OPRD1": "Delta-type opioid receptor (OPRD1, Homo sapiens, UniProt P41143)", "gyrA": "DNA gyrase subunit A (gyrA, Escherichia coli K-12, UniProt P0AES4)", "gag-pol reverse transcriptase": "Gag-Pol polyprotein, reverse transcriptase (gag-pol, Human immunodeficiency virus 1, UniProt P03366)", "HTR3A": "5-hydroxytryptamine receptor 3A (HTR3A, Homo sapiens, UniProt P46098)"}
{"SMILES": "CNC(=O)[C@@]12C[C@@H]1[C@@H](n1cnc3c(NC)nc(C#Cc4ccc(F)c(F)c4)nc31)[C@H](O)[C@@H]2O", "target": "OPRD1", "assay": "ligand displacement, radioligand", "quantity": "Ki", "value": "> 10 µM"}
{"SMILES": "CC(C)Oc1c(N)ccc(C(=O)Nc2ccc(C(=O)N[C@@H](CC(N)=O)C(=O)Nc3ccc(C(=O)Nc4ccc(C(=O)Nc5ccc(C(=O)O)cc5)c(O)c4OC(C)C)cc3)cc2)c1O", "target": "gyrA", "assay": "enzyme activity, inhibitor", "quantity": "IC50", "value": "50 µM"}
{"SMILES": "CC1=C(/C=C/C2=CCC[C@@]3(C)[C@H]2CC[C@@H]3[C@@](C)(O)CCCC(C)C)C[C@@H](O)CC1", "target": "Oxysterols receptor LXR-alpha (NR1H3, Homo sapiens, UniProt Q13133)", "assay": "coactivator recruitment, agonist, TR-FRET", "quantity": "EC50", "value": "0.01 to 0.1 µM"}
{"SMILES": "CC(C)Oc1c(NC(=O)c2ccc(NC(=O)[C@H](CC(N)=O)NC(=O)c3ccc(NC(=O)c4ccccc4)cc3)cc2)ccc(C(=O)Nc2ccc(C(=O)O)cc2)c1O", "target": "gyrA", "assay": "enzyme activity, inhibitor", "quantity": "IC50", "value": "4 µM"}
{"SMILES": "Cc1cc(C)cc(S(=O)(=O)c2c(C(=O)NCCCCNS(=O)(=O)c3ccc(Cl)cc3)[nH]c3ccc(Cl)cc23)c1", "target": "gag-pol reverse transcriptase", "assay": "enzyme activity, inhibitor, ELISA", "quantity": "IC50", "value": "0.094 µM"}
{"SMILES": "CNC(=O)[C@@]12C[C@@H]1[C@@H](n1cnc3c(NC)nc(C#Cc4ccc(Cl)s4)nc31)[C@H](O)[C@@H]2O", "target": "OPRD1", "assay": "ligand displacement, radioligand", "quantity": "Ki", "value": "> 10 µM"}
{"SMILES": "Cc1cc(C)cc(S(=O)(=O)c2c(C(=O)NCCCCNS(=O)(=O)c3ccc(C#N)cc3)[nH]c3ccc(Cl)cc23)c1", "target": "gag-pol reverse transcriptase", "assay": "enzyme activity, inhibitor, ELISA", "quantity": "IC50", "value": "0.12 µM"}
{"SMILES": "CNc1nc(C#Cc2ccc(Br)s2)nc2c1ncn2[C@H]1[C@H](O)[C@H](O)[C@]2(C(=O)OC)C[C@H]12", "target": "OPRD1", "assay": "ligand displacement, radioligand", "quantity": "Ki", "value": "> 10 µM"}
{"SMILES": "CC(C)COc1c(NC(=O)c2ccc(NC(=O)[C@H](CC(N)=O)NC(=O)c3ccc(NC(=O)c4ccc([N+](=O)[O-])cc4)cc3)cc2)ccc(C(=O)Nc2ccc(C(=O)O)cc2)c1O", "target": "gyrA", "assay": "enzyme activity, inhibitor", "quantity": "IC50", "value": "0.9 µM"}
{"SMILES": "Cc1cc(C)cc(S(=O)(=O)c2c(C(=O)NCCCCCNS(=O)(=O)c3ccc([N+](=O)[O-])cc3)[nH]c3ccc(Cl)cc23)c1", "target": "gag-pol reverse transcriptase", "assay": "enzyme activity, inhibitor, ELISA", "quantity": "IC50", "value": "0.16 µM"}
{"SMILES": "N#Cc1ccc(Nc2nc(N)cc(Oc3c(F)cc(-c4ccc(C#N)c(F)c4)cc3F)n2)cc1", "target": "gag-pol reverse transcriptase", "assay": "enzyme activity, inhibitor", "quantity": "IC50", "value": "0.04 µM"}
{"SMILES": "Cc1cc(C)cc(S(=O)(=O)c2c(C(=O)NCCNS(=O)(=O)c3ccc(F)cc3)[nH]c3ccc(Cl)cc23)c1", "target": "gag-pol reverse transcriptase", "assay": "enzyme activity, inhibitor, ELISA", "quantity": "IC50", "value": "0.066 µM"}
{"SMILES": "CC(C)Oc1c(NC(=O)c2ccc(NC(=O)[C@H](CC(N)=O)NC(=O)c3ccc(NC(=O)c4ccc(C5(C(F)(F)F)N=N5)cc4)cc3)cc2)ccc(C(=O)Nc2ccc(C(=O)O)cc2)c1O", "target": "gyrA", "assay": "enzyme activity, inhibitor", "quantity": "IC50", "value": "16 µM"}
{"SMILES": "N#Cc1ccc(Nc2nc(N)cc(Oc3ccc(-c4cccc(C#N)c4)cc3F)n2)cc1", "target": "gag-pol reverse transcriptase", "assay": "enzyme activity, inhibitor", "quantity": "IC50", "value": "0.34 µM"}
{"SMILES": "CCn1c(-c2nc3cc(C(=O)N4CCC[C@@H](N)C4)cc(OC)c3n2C)cc2cccnc21", "target": "HTR3A", "assay": "calcium signal, agonist", "quantity": "EC50", "value": "> 50.1 µM"}
{"SMILES": "Cc1cc(C)cc(S(=O)(=O)c2c(C(=O)NCCNS(=O)(=O)c3ccccc3F)[nH]c3ccc(Cl)cc23)c1", "target": "gag-pol reverse transcriptase", "assay": "enzyme activity, inhibitor, ELISA", "quantity": "IC50", "value": "0.083 µM"}
{"SMILES": "N#Cc1ccc(COc2cccc(C3CCN(Cc4nc5ccc(C(=O)O)cc5n4C[C@@H]4CCO4)CC3)n2)c(F)c1", "target": "Gastric inhibitory polypeptide receptor (GIPR, Homo sapiens, UniProt P48546)", "assay": "cAMP, agonist", "quantity": "EC50", "value": "> 10 µM"}
{"SMILES": "Cc1cc(C)cc(S(=O)(=O)c2c(C(=O)NCCCNS(=O)(=O)c3ccc([N+](=O)[O-])cc3)[nH]c3ccc(Cl)cc23)c1", "target": "gag-pol reverse transcriptase", "assay": "enzyme activity, inhibitor, ELISA", "quantity": "IC50", "value": "0.12 µM"}
{"SMILES": "CCCCC(=O)[C@@]12C[C@@H]1[C@@H](n1ccc3c(NC)nc(C#Cc4ccc(Cl)s4)nc31)[C@H](O)[C@@H]2O", "target": "OPRD1", "assay": "ligand displacement, radioligand", "quantity": "Ki", "value": "> 10 µM"}
{"SMILES": "Cc1cc(C)cc(S(=O)(=O)c2c(C(=O)NCCCCNS(=O)(=O)c3ccc(F)cc3)[nH]c3ccc(Cl)cc23)c1", "target": "gag-pol reverse transcriptase", "assay": "enzyme activity, inhibitor, ELISA", "quantity": "IC50", "value": "0.15 µM"}
{"SMILES": "CNc1nc(C#Cc2ccc(Cl)s2)nc2c1ncn2[C@H]1[C@H](O)[C@H](O)[C@]2(C(=O)OCCC(C)C)C[C@H]12", "target": "OPRD1", "assay": "ligand displacement, radioligand", "quantity": "Ki", "value": "> 10 µM"}
{"SMILES": "CCCCN1CCC(COC(=O)c2ccc(N)c(OCF)c2)CC1", "target": "HTR3A", "assay": "cell-free assay, radioligand", "quantity": "Ki", "value": "> 10 µM"}
{"SMILES": "CNC(=O)[C@@]12C[C@@H]1[C@@H](n1cnc3c(NCCCO)nc(C#Cc4ccc(Cl)s4)nc31)[C@H](O)[C@@H]2O", "target": "OPRD1", "assay": "ligand displacement, radioligand", "quantity": "Ki", "value": "> 10 µM"}
{"SMILES": "CC(C)Oc1c(NC(=O)c2ccc(NC(=O)[C@H](CC(N)=O)NC(=O)c3ccc(NC(=O)c4ccc(C#N)s4)cc3)cc2)ccc(C(=O)Nc2ccc(C(=O)O)cc2)c1O", "target": "gyrA", "assay": "enzyme activity, inhibitor", "quantity": "IC50", "value": "0.5 µM"}
{"SMILES": "CNc1nc(C#Cc2ccccc2)nc2c1ncn2[C@H]1[C@H](O)[C@H](O)[C@@H]2C[C@@H]21", "target": "OPRD1", "assay": "ligand displacement, radioligand", "quantity": "Ki", "value": "> 10 µM"}
{"SMILES": "Cc1cc(C)cc(S(=O)(=O)c2c(C(=O)NCCCNS(=O)(=O)c3cccnc3)[nH]c3ccc(Cl)cc23)c1", "target": "gag-pol reverse transcriptase", "assay": "enzyme activity, inhibitor, ELISA", "quantity": "IC50", "value": "0.041 µM"}
